The test system of one experiment is Enterobacter cloacae. The experiment is described as follows: Minimum inhibitory concentration in vitro against Enterobacter cloacae MA 2646. In kind it is functional.
Another experiment has as its system Pseudomonas aeruginosa. The experiment in a line: Minimum inhibitory concentration was evaluated in vitro against Pseudomonas aeruginosa UI-18. In kind it is functional. The essentials: (§1)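 Standard microtitration broth assay against a panel of 10 Gram-positive and Gram-negative organisms. MIC read in µg/mL and averaged over multiple experiments.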
The test system of experiment [1] is Staphylococcus aureus. The experiment is described as follows: Minimum inhibitory concentration was evaluated in vitro against Staphylococcus aureus UC 76. In kind it is functional. In a few lines: as §1
The next experiment concerns Enterococcus faecalis. The experiment is described as follows: Minimum inhibitory concentration was evaluated in vitro against Enterococcus faecalis MGH-2. The class given is functional. The essentials: as §1
The subject of experiment [2] is Streptococcus pyogenes. The experiment in a line: Minimum inhibitory concentration was evaluated in vitro against Streptococcus pyogenes C 203. The class given is functional. In a few lines: as §1
In another experiment the test system is Providencia rettgeri. The experiment is described as follows: Minimum inhibitory concentration was evaluated in vitro against Providencia rettgeri M1771. In kind it is functional. The essentials:
as §1

Experiment [3] relates to Staphylococcus aureus. The experiment in a line: Minimum inhibitory concentration was evaluated in vitro against Staphylococcus aureus H 228. The class given is functional. In a few lines: as §1
For experiment [4], the system named is Escherichia coli. The experiment in a line: Antibacterial activity in vitro against Escherichia coli Vogel. In kind it is functional. The essentials: as §1
The subject of a further experiment is Klebsiella pneumoniae. The experiment in a line: Minimum inhibitory concentration was evaluated in vitro against Klebsiella pneumoniae MGH2. The class given is functional. The essentials:
as §1

Experiment [5] has as its system Streptococcus pyogenes. The experiment in a line: Antibacterial activity measured as mouse protection against Streptococcus pyogenes C 203 after subcutaneous administration. In kind it is functional. The settings on record: for ED50: Streptococcus pyogenes, C 203, sc, read-out: PD50.
For a further experiment, the system named is Streptococcus pneumoniae. The experiment in a line: Minimum inhibitory concentration was evaluated in vitro against Streptococcus pneumoniae SV-1. The class given is functional. In a few lines: as §1
In experiment [6] the test system is Streptococcus pyogenes. The experiment in a line: Compounds were evaluated in vivo for antibacterial activity for mouse protection against Streptococcus pyogenes C 203 after oral administration. The class given is functional. The settings on record: for ED50: Streptococcus pyogenes, C 203, po, read-out: PD50.
The next experiment concerns the target DNA gyrase (Escherichia coli, UniProt P0AES4+P0AES6). The experiment in a line: Inhibition against DNA gyrase. In kind it is protein-complex assay.
Experiment [7] deals with Escherichia coli. The experiment is described as follows: Antibacterial activity against Escherichia coli Vogel after oral administration in mouse. The settings on record: Escherichia coli, po; read-out: PD50. The class given is functional.
Experiment [8] has as its system Escherichia coli. The experiment is described as follows: Antibacterial activity against Escherichia coli Vogel after subcutaneous administration in mouse. In kind it is functional. The settings on record: Escherichia coli, sc; read-out: PD50.
Setting [9] is: Enterobacter cloacae, read-out: MIC.
[10] abbreviates: Pseudomonas aeruginosa, read-out: MIC.
The mark [11] stands for this setting: Staphylococcus aureus, read-out: MIC.
[12] abbreviates: Enterococcus faecalis, read-out: MIC.
[13] abbreviates: Streptococcus pyogenes, read-out: MIC.
[14] abbreviates: Providencia rettgeri, read-out: MIC.
[15] abbreviates: Escherichia coli, read-out: MIC.
[16] abbreviates: Klebsiella pneumoniae, read-out: MIC.
Where [17] appears, read: Streptococcus pneumoniae, read-out: MIC.

We go through seven compounds from ChEMBL document CHEMBL1126988, “Quinolone antibacterials containing the new 7-[3-(1-aminoethyl)-1- pyrrolidinyl] side chain: the effects of the 1-aminoethyl moiety and its stereochemical configurations on potency and in vivo efficacy” (J Med Chem, 1993).

Each structure is given as a SMILES string. Converted amounts (≈) assume the structure as drawn.

On to `C[C@H](N)[C@H]1CCN(c2nc3c(cc2F)c(=O)c(C(=O)O)cn3C2CC2)C1`, for which the minimal inhibitory concentration (MIC) – broadly, the lowest concentration found to suppress growth – in the experiment on Enterobacter cloacae (setting [9]) was 0.05 µg/mL (≈ 0.139 µM); in the experiment on Pseudomonas aeruginosa (setting [10]) it was 1.6 µg/mL (≈ 4.44 µM); with Staphylococcus aureus [1] (setting [11]), 0.025 µg/mL (≈ 0.0694 µM); in the experiment on Enterococcus faecalis (setting [12]) it was 0.1 µg/mL (≈ 0.277 µM); in the experiment on Streptococcus pyogenes [2] (setting [13]), 0.05 µg/mL (≈ 0.139 µM); in the experiment on Providencia rettgeri (setting [14]) it was 0.4 µg/mL (≈ 1.11 µM). For the same compound, the minimal inhibitory concentration (MIC) was 0.2 µg/mL (≈ 0.555 µM) in the experiment with Staphylococcus aureus [3] (setting [11]), 0.05 µg/mL (≈ 0.139 µM) in the experiment with Escherichia coli [4] (setting [15]), 0.2 µg/mL (≈ 0.555 µM) in the experiment on Klebsiella pneumoniae (setting [16]) and 0.05 µg/mL (≈ 0.139 µM) in the experiment on Streptococcus pneumoniae (setting [17]). In addition, the ED50 in the experiment on Streptococcus pyogenes [5] turned out to be 10 mg/kg; with Streptococcus pyogenes [6], 28 mg/kg. In addition, the IC50 (commonly the midpoint of a concentration-inhibition curve) against DNA gyrase was 6940 nM.
For the compound `NC1CCN(c2cc3c(cc2F)c(=O)c(C(=O)O)cn3C2CC2)C1` (configuration not stated), the minimum inhibitory concentration (MIC) in the experiment on Enterobacter cloacae (setting [9]) is 0.025 µg/mL (≈ 0.0754 µM); with Staphylococcus aureus [1] (setting [11]) it was 0.025 µg/mL (≈ 0.0754 µM); in the experiment on Enterococcus faecalis (setting [12]) it was 0.1 µg/mL (≈ 0.302 µM); with Streptococcus pyogenes [2] (setting [13]) it was 0.1 µg/mL (≈ 0.302 µM); with Staphylococcus aureus [3] (setting [11]) it was 0.2 µg/mL (≈ 0.604 µM); in the experiment on Klebsiella pneumoniae (setting [16]) it was 0.05 µg/mL (≈ 0.151 µM). Further, the ED50 with Escherichia coli [7] amounted to 3 mg/kg. The concentration for half-maximal inhibition (IC50) against DNA gyrase is 754 nM.
For the compound `C[C@@H](N)[C@H]1CCN(c2cc3c(cc2F)c(=O)c(C(=O)O)cn3C2CC2)C1` (racemic), the minimal inhibitory concentration (MIC) was 0.05 µg/mL (≈ 0.139 µM) against Enterobacter cloacae; 0.4 µg/mL (≈ 1.11 µM) against Pseudomonas aeruginosa; 0.025 µg/mL (≈ 0.0696 µM) in the experiment with Staphylococcus aureus [1] (setting [11]); 0.025 µg/mL (≈ 0.0696 µM) against Enterococcus faecalis; 0.003 µg/mL (≈ 0.00835 µM) in the experiment on Streptococcus pyogenes [2]; 0.2 µg/mL (≈ 0.556 µM) in the experiment on Providencia rettgeri. Also, the MIC was determined as 0.05 µg/mL (≈ 0.139 µM) against Staphylococcus aureus [3], 0.05 µg/mL (≈ 0.139 µM) against Escherichia coli [4], 0.1 µg/mL (≈ 0.278 µM) in the experiment on Klebsiella pneumoniae and 0.013 µg/mL (≈ 0.0362 µM) with Streptococcus pneumoniae. For the same compound, the results for the ED50 with Escherichia coli [7] and in the experiment on Escherichia coli [8] were 47 mg/kg and 1 mg/kg, respectively. The PD50 came out at 1 mg/kg in the experiment on Streptococcus pyogenes [5] and 11 mg/kg with Streptococcus pyogenes [6]. In addition, at DNA gyrase, the IC50 is 1390 nM.
`C[C@@H](N)[C@H]1CCN(c2cc3c(cc2F)c(=O)c(C(=O)O)cn3C2CC2)C1`: the minimal inhibitory concentration (MIC) came out at 0.2 µg/mL (≈ 0.556 µM) in the experiment with Enterobacter cloacae; 1.6 µg/mL (≈ 4.45 µM) in the experiment with Pseudomonas aeruginosa; 0.05 µg/mL (≈ 0.139 µM) against Staphylococcus aureus [1]; 0.2 µg/mL (≈ 0.556 µM) in the experiment on Enterococcus faecalis; 0.1 µg/mL (≈ 0.278 µM) with Streptococcus pyogenes [2]; 0.8 µg/mL (≈ 2.23 µM) against Providencia rettgeri. Moreover, the MIC in the experiment with Staphylococcus aureus [3] amounted to 0.4 µg/mL (≈ 1.11 µM); against Escherichia coli [4], 0.2 µg/mL (≈ 0.556 µM); in the experiment with Klebsiella pneumoniae, 0.4 µg/mL (≈ 1.11 µM); in the experiment with Streptococcus pneumoniae, 0.1 µg/mL (≈ 0.278 µM). In addition, the PD50 in the experiment with Streptococcus pyogenes [5] is 3 mg/kg; in the experiment on Streptococcus pyogenes [6], greater than 100 mg/kg. Moreover, at DNA gyrase, half-maximal inhibition (IC50) was put at 20900 nM.
As to `C[C@H](N)[C@H]1CCN(c2cc3c(cc2F)c(=O)c(C(=O)O)cn3C2CC2)C1`, the MIC in the experiment with Enterobacter cloacae (setting [9]) amounted to 0.2 µg/mL (≈ 0.556 µM); in the experiment with Pseudomonas aeruginosa (setting [10]), 1.6 µg/mL (≈ 4.45 µM); in the experiment with Staphylococcus aureus [1] (setting [11]), 0.1 µg/mL (≈ 0.278 µM); with Enterococcus faecalis (setting [12]), 0.4 µg/mL (≈ 1.11 µM); in the experiment on Streptococcus pyogenes [2] (setting [13]), 0.1 µg/mL (≈ 0.278 µM); in the experiment with Providencia rettgeri (setting [14]), 0.8 µg/mL (≈ 2.23 µM). Moreover, the MIC with Staphylococcus aureus [3] (setting [11]) is 0.8 µg/mL (≈ 2.23 µM); in the experiment on Escherichia coli [4] (setting [15]), 0.2 µg/mL (≈ 0.556 µM); with Klebsiella pneumoniae (setting [16]), 0.4 µg/mL (≈ 1.11 µM); in the experiment on Streptococcus pneumoniae (setting [17]), 0.2 µg/mL (≈ 0.556 µM). The values for the ED50 with Streptococcus pyogenes [5] and with Streptococcus pyogenes [6] were 12 mg/kg and greater than 100 mg/kg, respectively. For the same compound, the IC50 on DNA gyrase was 20900 nM.
Consider `NCC1CCN(c2nc3c(cc2F)c(=O)c(C(=O)O)cn3C2CC2)C1` (configuration not stated), for which the MIC was 0.1 µg/mL (≈ 0.289 µM) in the experiment on Enterobacter cloacae (setting [9]); 0.2 µg/mL (≈ 0.577 µM) in the experiment with Pseudomonas aeruginosa (setting [10]); 0.003 µg/mL (≈ 0.00866 µM) in the experiment on Staphylococcus aureus [1] (setting [11]); 0.025 µg/mL (≈ 0.0722 µM) in the experiment with Enterococcus faecalis (setting [12]); 0.025 µg/mL (≈ 0.0722 µM) in the experiment with Streptococcus pyogenes [2] (setting [13]); 0.4 µg/mL (≈ 1.15 µM) with Providencia rettgeri (setting [14]). Moreover, the MIC with Staphylococcus aureus [3] (setting [11]) was determined as 0.1 µg/mL (≈ 0.289 µM); in the experiment on Escherichia coli [4] (setting [15]), 0.05 µg/mL (≈ 0.144 µM); with Klebsiella pneumoniae (setting [16]) it was 0.1 µg/mL (≈ 0.289 µM); in the experiment on Streptococcus pneumoniae (setting [17]), 0.1 µg/mL (≈ 0.289 µM). In addition, the ED50 with Escherichia coli [7] came out at 17 mg/kg; in the experiment with Escherichia coli [8], 1 mg/kg; in the experiment with Streptococcus pyogenes [5], 4 mg/kg; with Streptococcus pyogenes [6], 39 mg/kg. The compound further gave a half-inhibitory concentration (IC50) at DNA gyrase of 2170 nM.
For the compound `NCC1CCN(c2cc3c(cc2F)c(=O)c(C(=O)O)cn3C2CC2)C1` (configuration not stated), the MIC in the experiment with Enterobacter cloacae (setting [9]) was found to be 0.1 µg/mL (≈ 0.29 µM); in the experiment with Pseudomonas aeruginosa (setting [10]), 0.8 µg/mL (≈ 2.32 µM); in the experiment on Staphylococcus aureus [1] (setting [11]), 0.006 µg/mL (≈ 0.0174 µM); in the experiment with Enterococcus faecalis (setting [12]), 0.05 µg/mL (≈ 0.145 µM); in the experiment with Streptococcus pyogenes [2] (setting [13]), 0.013 µg/mL (≈ 0.0376 µM); in the experiment with Providencia rettgeri (setting [14]) it was 0.2 µg/mL (≈ 0.579 µM). Moreover, the MIC was found to be 0.05 µg/mL (≈ 0.145 µM) in the experiment with Staphylococcus aureus [3] (setting [11]), 0.05 µg/mL (≈ 0.145 µM) in the experiment with Escherichia coli [4] (setting [15]), 0.1 µg/mL (≈ 0.29 µM) in the experiment on Klebsiella pneumoniae (setting [16]) and 0.013 µg/mL (≈ 0.0376 µM) with Streptococcus pneumoniae (setting [17]). Moreover, the ED50 with Escherichia coli [7] is greater than 100 mg/kg; in the experiment with Escherichia coli [8], 2 mg/kg; in the experiment with Streptococcus pyogenes [5], 4 mg/kg; in the experiment on Streptococcus pyogenes [6], greater than 100 mg/kg. Besides, the IC50 at DNA gyrase was 1450 nM.
